Changes are numbered by the printed parent chain.
Biological target: T1, OR5M8 (Homo sapiens) (UniProt Q8NGP6)
T1 sequence (whole entry): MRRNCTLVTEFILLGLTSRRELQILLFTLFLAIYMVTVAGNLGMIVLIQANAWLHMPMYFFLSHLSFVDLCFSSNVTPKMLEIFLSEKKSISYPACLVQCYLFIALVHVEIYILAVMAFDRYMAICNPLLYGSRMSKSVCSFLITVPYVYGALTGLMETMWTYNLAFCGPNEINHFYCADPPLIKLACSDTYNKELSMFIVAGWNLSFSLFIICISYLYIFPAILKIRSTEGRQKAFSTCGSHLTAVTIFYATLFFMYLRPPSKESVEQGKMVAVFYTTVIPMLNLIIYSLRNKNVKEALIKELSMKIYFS
Conditions: stereoisomer not certain
Method in brief: (§1)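 Transient luciferase assays in mammalian cell lines were common, though methods varied by source. The values come from published papers and their supplementary material, with extra details from the original authors when needed. Responsive refers to a measured signal the original authors judged statistically different from baseline, and non-responsive (inactive) to the remainder.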
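Also: active if original authors judged signal statistically different from baseline.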

Odorant receptor agonist call, inactive:
CCC(S)C(C)CO (stereo unspecified)
CC1=C(O)C(=O)OC1C (stereo unspecified)
CC1CCCCCCCCCCCCC(=O)C1 (stereo unspecified)
CCC1OC(=O)C(O)=C1C (stereo unspecified)
CCCCCC(S)C(C)CO (stereo unspecified)
CC1=C(O)C(=O)C(C)O1 (stereo unspecified)
CCCCC(S)C(C)CO (stereo unspecified)
CC1=NC(C)C(C)S1 (stereo unspecified)
CCC1OC(C)=C(O)C1=O (stereo unspecified)
CC(=O)c1c(C)c([N+](=O)[O-])c(C(C)(C)C)c([N+](=O)[O-])c1C
CC(CO)CS (stereo unspecified)
CCCCCC(=O)C(C)C(C)=O (stereo unspecified)
CCCC(S)CCOC(C)=O (stereo unspecified)
CCCCCCC=CCCC=O
Cc1cnc(C)c(C)n1

Biological target: T2, OR5M9 (Homo sapiens) (UniProt Q8NGP3)
T2 sequence (whole entry): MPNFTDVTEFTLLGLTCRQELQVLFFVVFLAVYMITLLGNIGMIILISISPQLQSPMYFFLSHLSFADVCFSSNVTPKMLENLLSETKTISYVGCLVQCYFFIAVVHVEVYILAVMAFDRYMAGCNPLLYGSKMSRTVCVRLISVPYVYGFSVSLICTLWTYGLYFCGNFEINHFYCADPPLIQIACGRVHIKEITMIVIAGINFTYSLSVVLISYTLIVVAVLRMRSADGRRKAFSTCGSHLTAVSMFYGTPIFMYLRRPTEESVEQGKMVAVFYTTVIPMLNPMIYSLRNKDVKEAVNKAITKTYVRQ
Conditions: stereoisomer not certain
Method in brief: as §1

Odorant receptor agonist call, inactive:
CCC(S)C(C)CO (stereo unspecified)
CC1=C(O)C(=O)OC1C (stereo unspecified)
CC1CCCCCCCCCCCCC(=O)C1 (stereo unspecified)
CCC1OC(=O)C(O)=C1C (stereo unspecified)
CCCCCC(S)C(C)CO (stereo unspecified)
CC1=C(O)C(=O)C(C)O1 (stereo unspecified)
CCCCC(S)C(C)CO (stereo unspecified)
CC1=NC(C)C(C)S1 (stereo unspecified)
CCC1OC(C)=C(O)C1=O (stereo unspecified)
CC(=O)c1c(C)c([N+](=O)[O-])c(C(C)(C)C)c([N+](=O)[O-])c1C
CC(CO)CS (stereo unspecified)
CCCCCC(=O)C(C)C(C)=O (stereo unspecified)
CCCC(S)CCOC(C)=O (stereo unspecified)
CCCCCCC=CCCC=O
Cc1cnc(C)c(C)n1

System: T3, OR5MA L2F C311H
T3 sequence (whole entry): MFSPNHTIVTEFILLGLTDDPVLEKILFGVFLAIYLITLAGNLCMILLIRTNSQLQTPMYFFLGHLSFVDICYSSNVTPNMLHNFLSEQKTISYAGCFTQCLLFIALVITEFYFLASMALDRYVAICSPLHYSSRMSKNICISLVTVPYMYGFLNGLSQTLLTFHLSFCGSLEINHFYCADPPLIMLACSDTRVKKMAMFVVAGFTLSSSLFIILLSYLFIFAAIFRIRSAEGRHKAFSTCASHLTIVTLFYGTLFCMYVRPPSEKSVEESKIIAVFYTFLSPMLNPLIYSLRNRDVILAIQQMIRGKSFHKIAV
Conditions: stereoisomer not certain
Method in brief: as §1

Odorant receptor agonist call, inactive:
CC1=C(O)C(=O)OC1C (stereo unspecified)
CCC1OC(=O)C(O)=C1C (stereo unspecified)
CC1=C(O)C(=O)C(C)O1 (stereo unspecified)
CC1=NC(C)C(C)S1 (stereo unspecified)
CCC1OC(C)=C(O)C1=O (stereo unspecified)
CCCC(S)CCOC(C)=O (stereo unspecified)
CCCCCCC=CCCC=O
Cc1cnc(C)c(C)n1

System: T4, OR5MA L2F Q54H C311H
T4 sequence (whole entry): T3 sequence (whole entry) with Q54H
Conditions: stereoisomer not certain
Method in brief: as §1

Odorant receptor agonist call, inactive:
CC1=C(O)C(=O)OC1C (stereo unspecified)
CCC1OC(=O)C(O)=C1C (stereo unspecified)
CC1=C(O)C(=O)C(C)O1 (stereo unspecified)
CC1=NC(C)C(C)S1 (stereo unspecified)
CCC1OC(C)=C(O)C1=O (stereo unspecified)
CCCC(S)CCOC(C)=O (stereo unspecified)
CCCCCCC=CCCC=O
Cc1cnc(C)c(C)n1

Biological target: T5, OR5P2 (Homo sapiens) (UniProt Q8WZ92)
T5 sequence (whole entry): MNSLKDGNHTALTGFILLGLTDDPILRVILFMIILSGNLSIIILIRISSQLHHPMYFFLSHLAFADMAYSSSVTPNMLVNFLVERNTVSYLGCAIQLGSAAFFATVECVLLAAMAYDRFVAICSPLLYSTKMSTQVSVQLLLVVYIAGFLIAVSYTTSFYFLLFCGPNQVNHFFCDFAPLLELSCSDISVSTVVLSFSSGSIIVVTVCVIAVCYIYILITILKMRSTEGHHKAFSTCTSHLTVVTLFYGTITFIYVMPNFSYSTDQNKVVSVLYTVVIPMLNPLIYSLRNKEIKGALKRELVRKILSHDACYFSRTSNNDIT
Conditions: stereoisomer not certain
Method in brief: as §1

Odorant receptor agonist call, inactive:
CCC(S)C(C)CO (stereo unspecified)
CC1=C(O)C(=O)OC1C (stereo unspecified)
CC1CCCCCCCCCCCCC(=O)C1 (stereo unspecified)
CCC1OC(=O)C(O)=C1C (stereo unspecified)
CCCCCC(S)C(C)CO (stereo unspecified)
CC1=C(O)C(=O)C(C)O1 (stereo unspecified)
CCCCC(S)C(C)CO (stereo unspecified)
CC1=NC(C)C(C)S1 (stereo unspecified)
CCC1OC(C)=C(O)C1=O (stereo unspecified)
CC(=O)c1c(C)c([N+](=O)[O-])c(C(C)(C)C)c([N+](=O)[O-])c1C
CC(CO)CS (stereo unspecified)
CCCCCC(=O)C(C)C(C)=O (stereo unspecified)
CCCC(S)CCOC(C)=O (stereo unspecified)
CCCCCCC=CCCC=O
Cc1cnc(C)c(C)n1

From the M2OR odorant receptor database
